Results as given in ChEMBL document CHEMBL1157544, “New benzophenone-derived bisphosphonium salts as leishmanicidal leads targeting mitochondria through inhibition of respiratory complex II” (2010).
The source made the active and inactive calls. The rule behind the calls is not given here.

Tests used:
[1] = test system: Leishmania donovani; test: Antileishmanial activity against Leishmania donovani MHOM/SC/00/1S-2D promastigotes assessed as rhodamine 123 accumulation at LC50 by mitochondrial membrane potential assay; assay type: functional
Procedure, shortened: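 Promastigotes held overnight in growth medium with each compound at its LC50, then loaded with 0.3 μg/mL rhodamine 123. Dye uptake measured by flow cytometry (ex 488/em 525 nm) and expressed as percent of untreated cells. 1 mM KCN used as the fully depolarized control.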

[2] = test system: Leishmania donovani; test: Antileishmanial activity against Leishmania donovani MHOM/SC/00/1S-2D promastigotes after 48 hrs by MTT assay; assay type: functional
Procedure, shortened: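 Late-exponential promastigotes washed twice in HBSS plus 10 mM D-glucose (pH 7.2) and resuspended at 2 × 10^7 cells/mL. Drug exposure 4 h at 25 °C, then cells washed to remove unbound drug. Regrowth 48 h at 25 °C in growth medium without phenol red, followed by MTT (1 mg/mL) reduction for 2 h at 25 °C. LC50 taken from sigmoidal inhibition curves; mean of triplicates ± SD.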

[3] = test system: Leishmania pifanoi; test: Antileishmanial activity against Leishmania pifanoi MHOM/VE/60/Ltrod after 96 hrs by MTT assay; assay type: functional
Procedure, shortened: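 Axenic amastigotes harvested at late exponential phase, washed twice in HBSS plus 10 mM D-glucose (pH 7.2) and set at 2 × 10^7 cells/mL. Drug exposure 4 h at 32 °C, then washed. Regrowth 96 h at 32 °C in growth medium without phenol red, followed by MTT (1 mg/mL) reduction for 2 h at 32 °C. LC50 taken from sigmoidal curves; triplicates ± SD.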

[4] = test system: Leishmania donovani; test: Antileishmanial activity against digitonized Leishmania donovani MHOM/SC/00/1S-2D promastigotes assessed as inhibition of oxygen consumption at 16 uM in presence of FCCP mitochondrial uncoupler; assay type: functional, organism-based
Procedure, shortened: (§1)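 Clark electrode at 25 °C. Promastigotes at 10^8 cells/mL in respiration buffer with 5 mM succinate and 1 mg/mL fatty-acid-free BSA. Cells permeabilized with 60 μM digitonin, then 100 μM ADP added for state 3. After a steady rate, compound added, then 10 μM FCCP, 0.1 mM TMPD + 1.7 mM ascorbate, 6.7 mM α-glycerophosphate, 2 mM malonate or 1 μM antimycin A. Rates taken from trace slopes.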

[5] = test system: Leishmania donovani; test: Induction of morphological changes in Leishmania donovani MHOM/SC/00/1S-2D promastigotes assessed as mitochondrial kinetoplast at 5 uM after 4 hrs; assay type: functional, organism-based
Procedure, shortened: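 Promastigotes treated 4 h under the standard conditions, washed in PBS and fixed in 5% glutaraldehyde. Post-fixed in 2.5% OsO4 for 1 h, dehydrated through graded ethanol and propylene oxide, embedded in Epon 812 and imaged by transmission electron microscopy.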

[6] = test system: Leishmania donovani; test: Induction of apoptosis in Leishmania donovani MHOM/SC/00/1S-2D promastigotes assessed as apoptotic cells at 15 uM propidium iodide fluorescence cytofluorometry; assay type: functional
Procedure, shortened: (§2)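 Promastigotes incubated overnight with the compound, then stained with 50 μg/mL propidium iodide. The sub-G1 peak was measured by flow cytometry. 15 μM miltefosine under identical conditions served as the positive control.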

[7] = test system: Leishmania donovani; test: Antileishmanial activity against digitonized Leishmania donovani MHOM/SC/00/1S-2D promastigotes assessed as inhibition of oxygen consumption at 16 uM; assay type: functional, organism-based; procedure, shortened: as §1
[8] = test system: Leishmania donovani; test: Antileishmanial activity against digitonized Leishmania donovani MHOM/SC/00/1S-2D promastigotes assessed as restoration of oxygen consumption at 16 uM in presence of alpha-glycerophosphate; assay type: functional, organism-based; procedure, shortened: as §1
[9] = test system: Leishmania donovani; test: Induction of apoptosis in Leishmania donovani MHOM/SC/00/1S-2D promastigotes assessed as apoptotic cells at 1 uM propidium iodide fluorescence cytofluorometry; assay type: functional; procedure, shortened: as §2
[10] = test system: Leishmania donovani; test: Decrease in intracellular ATP level in Leishmania donovani MHOM/SC/00/1S-2D promastigotes assessed as luminescence at 0.6 to 8 uM; assay type: functional, organism-based
Procedure, shortened: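 3-Luc promastigotes expressing cytoplasmic firefly luciferase, 2 × 10^7/mL in HBSS-Glc, loaded with 25 μM DMNPE-luciferin (final). Compound added at the luminescence plateau, counted as time zero and 100%. Luminescence recorded 80 min, averaged every 4 s, and normalized to untreated parasites.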

[11] = test system: Leishmania donovani; test: Antileishmanial activity against digitonized Leishmania donovani MHOM/SC/00/1S-2D promastigotes assessed as restoration of oxygen consumption at 16 uM in presence of TMPD-ascorbate; assay type: functional; procedure, shortened: as §1
[12] = test system: Leishmania donovani; test: Induction of apoptosis in Leishmania donovani MHOM/SC/00/1S-2D promastigotes assessed as apoptotic cells at 2.5 uM propidium iodide fluorescence cytofluorometry; assay type: functional; procedure, shortened: as §2
[13] = test system: Leishmania donovani; test: Antileishmanial activity against Leishmania donovani MHOM/SC/00/1S-2D promastigotes assessed as inhibition of proliferation at 5 um after 4 hrs; assay type: functional
Procedure, shortened: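 Promastigotes washed into HBSS-Glc pH 7.2 at 2 × 10^7 cells/mL and exposed to drug for 4 h at 25 °C. Cells then washed and left to grow 48 h at 25 °C in growth medium without phenol red. Growth read by MTT reduction (1 mg/mL, 2 h). Triplicate samples.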

[14] = test system: Leishmania donovani; test: Antileishmanial activity against Leishmania donovani MHOM/SC/00/1S-2D promastigotes assessed as plasma membrane integrity at 25 uM; assay type: functional, organism-based
Procedure, shortened: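 SYTOX green uptake. Promastigotes (2 × 10^7/mL) in HBSS-Glc were preincubated with 1 μM dye before compound was added. Fluorescence read at ex 485/em 520 nm. Full permeation was defined by 0.1% Triton X-100.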

C[P+](Cc1ccc(C(=O)c2ccc(C[P+](C)(c3ccccc3)c3ccccc3)cc2)cc1)(c1ccccc1)c1ccccc1.[Br-].[Br-]
Activity [1]: 100% | LC50 [2]: 19.3 µM | LC50 [3]: 1.64 µM

CC(C)C[P+](Cc1ccc(C(=O)c2ccc(C[P+](CC(C)C)(CC(C)C)CC(C)C)cc2)cc1)(CC(C)C)CC(C)C
LC50 [2]: > 50 µM | LC50 [3]: > 50 µM

CC[P+](CC)(CC)Cc1ccc(C(=O)c2ccc(C[P+](CC)(CC)CC)cc2)cc1
LC50 [2]: > 50 µM | LC50 [3]: > 50 µM

CCCCCCCC[P+](CCCCCCCC)(CCCCCCCC)Cc1ccc(C(=O)c2ccc(C[P+](CCCCCCCC)(CCCCCCCC)CCCCCCCC)cc2)cc1.[Br-].[Br-]
Activity [1]: 10.8% | LC50 [2]: 5.66 µM | LC50 [3]: 1.37 µM

CCCC[P+](CCCC)(CCCC)Cc1ccc(C(=O)c2ccc(C[P+](CCCC)(CCCC)CCCC)cc2)cc1
LC50 [2]: > 50 µM | LC50 [3]: > 50 µM

CC(C)[P+](Cc1ccc(C(=O)c2ccc(C[P+](C(C)C)(C(C)C)C(C)C)cc2)cc1)(C(C)C)C(C)C
LC50 [2]: > 50 µM | LC50 [3]: > 50 µM

C[P+](C)(C)Cc1ccc(C(=O)c2ccc(C[P+](C)(C)C)cc2)cc1
LC50 [2]: > 50 µM | LC50 [3]: > 50 µM

O=C(c1ccc(C[P+](c2ccccc2)(c2ccccc2)c2ccccn2)cc1)c1ccc(C[P+](c2ccccc2)(c2ccccc2)c2ccccn2)cc1.[Br-].[Br-]
Activity [1]: 100% | LC50 [2]: 3.03 µM | LC50 [3]: 2.58 µM

O=C(c1ccc(C[P+](c2ccco2)(c2ccco2)c2ccco2)cc1)c1ccc(C[P+](c2ccco2)(c2ccco2)c2ccco2)cc1
LC50 [2]: 18.1 µM | LC50 [3]: > 50 µM

CCC[P+](CCC)(CCC)Cc1ccc(C(=O)c2ccc(C[P+](CCC)(CCC)CCC)cc2)cc1
LC50 [2]: > 50 µM | LC50 [3]: > 50 µM

C[P+](C)(Cc1ccc(C(=O)c2ccc(C[P+](C)(C)c3ccccc3)cc2)cc1)c1ccccc1
LC50 [2]: > 50 µM | LC50 [3]: > 50 µM

O=C(c1ccc(C[P+](C2CCCCC2)(C2CCCCC2)C2CCCCC2)cc1)c1ccc(C[P+](C2CCCCC2)(C2CCCCC2)C2CCCCC2)cc1.[Br-].[Br-]
Activity [1]: 42% | LC50 [2]: 3.3 µM | LC50 [3]: 1.67 µM

Cc1ccccc1[P+](Cc1ccc(C(=O)c2ccc(C[P+](c3ccccc3)(c3ccccc3)c3ccccc3C)cc2)cc1)(c1ccccc1)c1ccccc1.[Br-].[Br-]
Activity [1]: 55.75% | LC50 [2]: 1.9 µM | LC50 [3]: 1.51 µM

O=C(c1ccc(C[P+](c2ccccc2)(C2CCCCC2)C2CCCCC2)cc1)c1ccc(C[P+](c2ccccc2)(C2CCCCC2)C2CCCCC2)cc1.[Br-].[Br-]
Activity [1]: 83.12% | LC50 [2]: 2.1 µM | LC50 [3]: 1.45 µM

O=C(c1ccc(C[P+](c2ccccc2)(c2ccccc2)c2ccccc2)cc1)c1ccc(C[P+](c2ccccc2)(c2ccccc2)c2ccccc2)cc1.[Br-].[Br-]
Activity [1]: 67.25% | LC50 [2]: 2.73 µM | LC50 [3]: 1.53 µM

CC[P+](Cc1ccc(C(=O)c2ccc(C[P+](CC)(c3ccccc3)c3ccccc3)cc2)cc1)(c1ccccc1)c1ccccc1.[Br-].[Br-]
Activity [1]: 100% | LC50 [2]: 6.9 µM | LC50 [3]: 14 µM

Cc1ccc([P+](Cc2ccc(C(=O)c3ccc(C[P+](c4ccccc4)(c4ccccc4)c4ccc(C)cc4)cc3)cc2)(c2ccccc2)c2ccccc2)cc1.[Br-].[Br-]
Activity [1]: 53.25% | LC50 [2]: 1.2 µM | LC50 [3]: 1.38 µM

CCCCCCCCCCCCCCCCOP(=O)([O-])OCC[N+](C)(C)C [MILTEFOSINE]
Activity [1]: 75% | LC50 [2]: 12.5 µM | LC50 [3]: 26.3 µM

CCCCC[P+](CCCCC)(CCCCC)Cc1ccc(C(=O)c2ccc(C[P+](CCCCC)(CCCCC)CCCCC)cc2)cc1.[Br-].[Br-]
Activity [4]: Active | Activity [1]: 48% | Activity [5]: Active | Activity [6]: 24.9% | Activity [7]: Active | LC50 [2]: 1.09 µM | Activity [8]: Active | Activity [9]: 22.1% | Activity [10]: Active | Activity [11]: 50% | Activity [12]: 34.5% | inhibition (INH) [13]: 80% | LC50 [3]: 0.97 µM | Activity [14]: inactive

CC[P+](CC)(Cc1ccc(C(=O)c2ccc(C[P+](CC)(CC)c3ccccc3)cc2)cc1)c1ccccc1
LC50 [2]: > 50 µM | LC50 [3]: > 50 µM
